Laboratory results reported in ChEMBL document CHEMBL4689842, “EUbOPEN Chemogenomics Library wave 1” (2021).
“And” between values parts separate entries of the source, which are not always exact repeats. Equal entries are not always repeated.

Test system: U2OS
Test: Multiplex assay against U2OS
Assay type: toxicity, cell-based
Conditions: human, 10 µM, compound concentration 10 uM
Procedure, shortened: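 Four dyes were applied at seeding to live cells: Hoechst33342, BioTracker Green Microtubule Cytoskeleton Dye, MitoTracker Red and Annexin V Alexa Fluor 680. Imaging after compound addition used a CQ1 microscope at 37°C and 5% CO2. CellPathfinder machine-learning gating then sorted cells into Hoechst high-intensity objects or normal cells, normal cells into healthy, pyknosed or fragmented nuclei, and pyknosed cells into mitotic or apoptotic, with tubulin, mitochondrial-mass and membrane-permeability phenotypes given as per cents of healthy-nucleus cells.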

For `COc1ccc(Oc2cc(NCCC(F)(F)F)c3ncc(-c4ccc(C(=O)NC5CC5)c(C)c4)n3n2)c(F)c1F` [BAY-1217389], the “Population Apoptotic (%)” value (12 h, replicate 1) was 40% and 58%, the “Population Fragmented Nuclei (%)” value (12 h, replicate 1) was 9% and 11% and the “Population Healthy Nuclei (%)” value (12 h, replicate 1) was 83% and 73%. The “Population Hoechst High Intensity Objects (%)” value (12 h, replicate 1) was 4%, the “Population Membrane Permeable-Phenotype (%)” value (12 h, replicate 1) was 66% and 23% and the “Population Mitotic Cells (%)” value (12 h, replicate 1) was 60% and 41%. For the same molecule, the “Population Normal (%)” value (12 h, replicate 1) was 95%, the “Population Pyknosed Nuclei (%)” value (12 h, replicate 1) was 7% and 15% and the “Population Tubulin-Different-Phenotype (%)” value (12 h, replicate 1) was 97% and 100%. The “Total Cell Count” value (12 h, replicate 1) was 148 and 164, the “Population Apoptotic (%)” value (12 h, replicate 2) was 60% and 55% and the “Population Fragmented Nuclei (%)” value (12 h, replicate 2) was 19%. The “Population Healthy Nuclei (%)” value (12 h, replicate 2) was 85% and 59%, the “Population Hoechst High Intensity Objects (%)” value (12 h, replicate 2) was 17% and 11% and the “Population Membrane Permeable-Phenotype (%)” value (12 h, replicate 2) was 53% and 63%. The “Population Mitotic Cells (%)” value (12 h, replicate 2) was 40% and 45%, the “Population Normal (%)” value (12 h, replicate 2) was 82% and 88% and the “Population Tubulin-Different-Phenotype (%)” value (12 h, replicate 2) was 88%. The “Total Cell Count” value (12 h, replicate 2) was 114 and 108, the “Population Apoptotic (%)” value (24 h, replicate 1) was 52% and 69% and the “Population Fragmented Nuclei (%)” value (24 h, replicate 1) was 10% and 14%. The “Population Healthy Nuclei (%)” value (24 h, replicate 1) was 77% and 65%, the “Population Hoechst High Intensity Objects (%)” value (24 h, replicate 1) was 5% and 2% and the “Population Membrane Permeable-Phenotype (%)” value (24 h, replicate 1) was 38% and 41%. For the same molecule, the “Population Mitochondria Different-Phenotype (%)” value (24 h, replicate 1) was 44% and 83%, the “Population Mitotic Cells (%)” value (24 h, replicate 1) was 47% and 30% and the “Population Normal (%)” value (24 h, replicate 1) was 94% and 97%. For the same molecule, the “Population Pyknosed Nuclei (%)” value (24 h, replicate 1) was 11% and 20%, the “Population Tubulin-Different-Phenotype (%)” value (24 h, replicate 1) was 92% and 99% and the “Total Cell Count” value (24 h, replicate 1) was 154 and 167. For the same molecule, the “Population Apoptotic (%)” value (24 h, replicate 2) was 50% and 60%, the “Population Fragmented Nuclei (%)” value (24 h, replicate 2) was 13% and the “Population Healthy Nuclei (%)” value (24 h, replicate 2) was 75% and 54%. The “Population Hoechst High Intensity Objects (%)” value (24 h, replicate 2) was 10% and 13%, the “Population Membrane Permeable-Phenotype (%)” value (24 h, replicate 2) was 39% and 78% and the “Population Mitochondria Different-Phenotype (%)” value (24 h, replicate 2) was 59% and 95%. The “Population Mitotic Cells (%)” value (24 h, replicate 2) was 50% and 39%, the “Population Normal (%)” value (24 h, replicate 2) was 89% and 86% and the “Population Pyknosed Nuclei (%)” value (24 h, replicate 2) was 14% and 32%. For the same molecule, the “Population Tubulin-Different-Phenotype (%)” value (24 h, replicate 2) was 87% and 100% and the “Total Cell Count” value (24 h, replicate 2) was 110 and 101.
